Experimental data reported in ChEMBL document CHEMBL5260793, “Novel pyrazolo[3,4-d]pyrimidine with 4-(1H-benzimidazol-2-yl)-phenylamine as broad spectrum anticancer agents: Synthesis, cell based assay, topoisomerase inhibition, DNA intercalation and bovine serum albumin studies” (Eur J Med Chem, 2017).
The source made the active and inactive calls. No cut-off for these calls is given here.

Tests used:
[1] = target: DNA topoisomerase 2-alpha (Homo sapiens) (UniProt P11388); experiment: Inhibition of human DNA topoisomerase II-alpha mediated supercoiled pHOT1 plasmid DNA relaxation at 100 uM incubated for 30 mins by ethidium bromide staining based agarose gel electrophoresis analysis
DNA topoisomerase 2-alpha (Homo sapiens), sequence (P11388 whole entry): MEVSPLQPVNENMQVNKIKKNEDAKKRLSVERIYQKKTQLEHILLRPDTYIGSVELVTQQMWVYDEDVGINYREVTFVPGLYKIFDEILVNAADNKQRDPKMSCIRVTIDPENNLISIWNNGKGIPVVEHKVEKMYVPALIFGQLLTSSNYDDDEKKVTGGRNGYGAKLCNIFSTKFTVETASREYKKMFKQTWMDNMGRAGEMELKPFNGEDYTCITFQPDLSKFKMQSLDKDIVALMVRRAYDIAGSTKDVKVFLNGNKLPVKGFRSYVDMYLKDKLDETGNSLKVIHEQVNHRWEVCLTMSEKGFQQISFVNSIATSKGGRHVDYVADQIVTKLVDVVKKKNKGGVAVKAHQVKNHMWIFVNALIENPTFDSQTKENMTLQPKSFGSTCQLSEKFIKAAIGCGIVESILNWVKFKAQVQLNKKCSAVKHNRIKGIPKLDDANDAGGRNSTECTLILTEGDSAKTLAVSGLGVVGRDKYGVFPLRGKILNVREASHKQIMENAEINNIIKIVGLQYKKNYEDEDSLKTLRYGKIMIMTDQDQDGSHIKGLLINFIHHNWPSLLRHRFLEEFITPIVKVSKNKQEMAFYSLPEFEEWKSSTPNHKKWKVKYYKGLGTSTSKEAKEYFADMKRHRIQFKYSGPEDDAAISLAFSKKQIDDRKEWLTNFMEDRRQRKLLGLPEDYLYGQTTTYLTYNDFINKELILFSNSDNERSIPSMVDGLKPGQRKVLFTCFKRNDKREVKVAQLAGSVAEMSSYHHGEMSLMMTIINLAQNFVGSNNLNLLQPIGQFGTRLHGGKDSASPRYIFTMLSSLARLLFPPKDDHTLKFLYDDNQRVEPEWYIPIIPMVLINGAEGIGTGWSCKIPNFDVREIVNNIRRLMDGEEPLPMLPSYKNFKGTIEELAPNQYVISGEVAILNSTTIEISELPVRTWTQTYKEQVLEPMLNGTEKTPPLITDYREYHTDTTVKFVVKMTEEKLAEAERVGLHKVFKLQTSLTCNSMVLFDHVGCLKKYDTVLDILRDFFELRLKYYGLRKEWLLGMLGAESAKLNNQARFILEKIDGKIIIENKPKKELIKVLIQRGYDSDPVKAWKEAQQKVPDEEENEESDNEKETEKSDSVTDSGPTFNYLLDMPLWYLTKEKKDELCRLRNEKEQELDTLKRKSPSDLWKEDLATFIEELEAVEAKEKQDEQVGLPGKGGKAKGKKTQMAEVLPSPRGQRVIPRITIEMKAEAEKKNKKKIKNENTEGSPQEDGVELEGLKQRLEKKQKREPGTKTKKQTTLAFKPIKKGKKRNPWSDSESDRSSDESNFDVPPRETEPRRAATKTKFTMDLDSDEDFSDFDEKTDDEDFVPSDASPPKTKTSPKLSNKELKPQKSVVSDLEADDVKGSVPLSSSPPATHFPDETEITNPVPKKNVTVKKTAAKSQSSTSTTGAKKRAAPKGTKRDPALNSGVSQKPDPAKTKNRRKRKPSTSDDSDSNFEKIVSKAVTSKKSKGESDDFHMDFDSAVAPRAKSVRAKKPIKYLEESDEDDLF
In short: (§1)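 Reaction buffer: 50 mM Tris-Cl pH 8.0, 120 mM KCl, 10 mM MgCl2, 0.5 mM ATP, 0.5 mM DTT. Each reaction held 500 ng supercoiled pHOT1 and 1 U human Topo IIα, with compound at 10–100 μM, for 30 min at 37 °C. Reactions were stopped with glycerol/EDTA/bromophenol blue, run on 1% agarose in TBE, and stained with ethidium bromide. Etoposide 25 μM was the positive control.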

Albumin = Albumin (Bos taurus, UniProt P02769); experiment: Binding affinity to bovine serum albumin assessed as decrease in fluorescence intensity at pH 7.4 at 0 to 30 uM by fluorescence quenching method; details: cattle
Albumin, sequence (P02769 whole entry): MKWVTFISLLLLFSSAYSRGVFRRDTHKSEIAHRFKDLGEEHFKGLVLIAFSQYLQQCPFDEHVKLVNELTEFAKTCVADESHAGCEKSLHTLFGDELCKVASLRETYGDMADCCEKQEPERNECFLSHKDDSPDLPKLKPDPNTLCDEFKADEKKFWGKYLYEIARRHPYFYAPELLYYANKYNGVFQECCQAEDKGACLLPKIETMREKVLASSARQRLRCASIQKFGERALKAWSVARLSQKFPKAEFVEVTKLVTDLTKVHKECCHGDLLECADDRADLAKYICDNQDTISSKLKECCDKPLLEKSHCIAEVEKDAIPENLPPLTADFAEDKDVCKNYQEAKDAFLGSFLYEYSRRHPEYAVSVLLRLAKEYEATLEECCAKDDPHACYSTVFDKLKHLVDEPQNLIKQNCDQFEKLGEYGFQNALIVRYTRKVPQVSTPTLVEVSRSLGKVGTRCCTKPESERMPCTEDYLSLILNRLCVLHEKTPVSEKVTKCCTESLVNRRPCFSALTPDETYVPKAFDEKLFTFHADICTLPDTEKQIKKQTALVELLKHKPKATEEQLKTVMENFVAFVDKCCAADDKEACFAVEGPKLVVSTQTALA

Calf thymus DNA [2] = experiment: Binding affinity to calf thymus DNA assessed as hypochromicity at pH 7.4 at 10 uM by UV-vis absorption spectroscopy; type: nucleic-acid assay; details: Bos taurus
In short: (§2)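 Absorption titration at 300 K in a 1 cm cell, background subtracted. Compound was fixed (10 μM per legend; 20 μM in methods) with ct-DNA added up to 15–20 μM in 10 mM phosphate buffer, pH 7.4 (A260/A280 1.82). A buffer-addition control was run. K was taken from the 1/(Af−Aobs) vs 1/[DNA] fit.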

Calf thymus DNA [3] = experiment: Binding affinity to calf thymus DNA assessed as maximum absorption wavelength shift at pH 7.4 at 10 uM by UV-vis absorption spectroscopy; type: nucleic-acid assay; details: Bos taurus; in short: as §2
[4] = target: T1, DNA topoisomerase 1 (Homo sapiens) (UniProt P11387); experiment: Inhibition of human DNA topoisomerase I mediated supercoiled pHOT1 plasmid DNA relaxation upto 100 uM incubated for 30 mins by ethidium bromide staining based agarose gel electrophoresis analysis
T1 sequence (whole entry): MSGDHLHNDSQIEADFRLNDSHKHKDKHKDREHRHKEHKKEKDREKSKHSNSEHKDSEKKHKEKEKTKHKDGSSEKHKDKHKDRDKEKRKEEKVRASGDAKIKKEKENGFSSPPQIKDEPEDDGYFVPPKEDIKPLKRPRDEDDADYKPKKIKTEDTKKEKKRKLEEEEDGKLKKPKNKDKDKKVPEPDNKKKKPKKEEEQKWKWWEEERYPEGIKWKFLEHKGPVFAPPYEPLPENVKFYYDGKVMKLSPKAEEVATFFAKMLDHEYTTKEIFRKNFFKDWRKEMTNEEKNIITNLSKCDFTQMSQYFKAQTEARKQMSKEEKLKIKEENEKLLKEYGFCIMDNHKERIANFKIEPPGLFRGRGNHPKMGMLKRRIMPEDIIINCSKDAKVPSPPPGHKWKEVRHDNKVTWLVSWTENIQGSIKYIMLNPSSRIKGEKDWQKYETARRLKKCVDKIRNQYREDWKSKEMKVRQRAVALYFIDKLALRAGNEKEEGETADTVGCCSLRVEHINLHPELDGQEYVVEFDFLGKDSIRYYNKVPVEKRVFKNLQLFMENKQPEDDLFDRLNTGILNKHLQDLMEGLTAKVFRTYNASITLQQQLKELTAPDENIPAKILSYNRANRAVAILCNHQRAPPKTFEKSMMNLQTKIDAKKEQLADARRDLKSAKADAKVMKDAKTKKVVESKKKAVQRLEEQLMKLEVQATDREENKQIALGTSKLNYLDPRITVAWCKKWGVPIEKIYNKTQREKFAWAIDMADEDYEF

[5] = target: DNA topoisomerase 2-alpha (Homo sapiens) (UniProt P11388); experiment: Inhibition of human DNA topoisomerase II-alpha mediated supercoiled pHOT1 plasmid DNA relaxation at 50 uM incubated for 30 mins by ethidium bromide staining based agarose gel electrophoresis analysis; in short: as §1
[6] = target: DNA topoisomerase 2-alpha (Homo sapiens) (UniProt P11388); experiment: Inhibition of human DNA topoisomerase II-alpha mediated supercoiled pHOT1 plasmid DNA relaxation at 75 uM incubated for 30 mins by ethidium bromide staining based agarose gel electrophoresis analysis; in short: as §1
[7] = Anticancer activity against human Non-small cell lung cancer cell line assessed as lethality incubated for 48 hrs by Sulphorhodamine B assay; type: functional
[8] = system: Panel melanoma (Carcinoma cell lines); experiment: Anticancer activity against human Panel melanoma (Carcinoma cell lines) assessed as lethality incubated for 48 hrs by Sulphorhodamine B assay; type: functional
[9] = system: Panel renal (Carcinoma cell lines); experiment: Anticancer activity against human Panel renal (Carcinoma cell lines) assessed as lethality incubated for 48 hrs by Sulphorhodamine B assay; type: functional
[10] = system: Panel prostate (Carcinoma cell lines); experiment: Anticancer activity against human Panel prostate (Carcinoma cell lines) assessed as lethality incubated for 48 hrs by Sulphorhodamine B assay; type: functional
[11] = system: Panel breast (Carcinoma cell lines); experiment: Anticancer activity against human Panel breast (Carcinoma cell lines) assessed as cell growth inhibition incubated for 48 hrs by Sulphorhodamine B assay; type: functional
In short: (§3)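 NCI-60 five-dose screen. Cells in RPMI 1640 with 5% FBS and 2 mM L-glutamine were plated at 5,000–40,000 cells/well and held 24 h before dosing. Compounds came from DMSO stocks and were given at five concentrations (10-fold or ½-log dilutions) for 48 h at 37 °C. Adherent cells were TCA-fixed and stained with SRB; A515 was read. GI50 was set from growth = 50% and TGI from Ti = Tz, using Tz/C/Ti.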

[12] = system: Panel prostate (Carcinoma cell lines); experiment: Anticancer activity against human Panel prostate (Carcinoma cell lines) assessed as cell growth inhibition incubated for 48 hrs by Sulphorhodamine B assay; type: functional; in short: as §3
[13] = system: Panel CNS (Carcinoma cell lines); experiment: Anticancer activity against human Panel CNS (Carcinoma cell lines) assessed as lethality incubated for 48 hrs by Sulphorhodamine B assay; type: functional
[14] = system: Panel leukemia (Carcinoma cell lines); experiment: Anticancer activity against human Panel leukemia (Carcinoma cell lines) assessed as cell growth inhibition incubated for 48 hrs by Sulphorhodamine B assay; type: functional; in short: as §3
[15] = system: Panel breast (Carcinoma cell lines); experiment: Anticancer activity against human Panel breast (Carcinoma cell lines) assessed as lethality incubated for 48 hrs by Sulphorhodamine B assay; type: functional; details: read-out: LC50 (the source's name)
[16] = system: Panel colon (Carcinoma cell lines); experiment: Anticancer activity against human Panel colon (Carcinoma cell lines) assessed as cell growth inhibition incubated for 48 hrs by Sulphorhodamine B assay; type: functional; in short: as §3
Calf thymus DNA [17] = experiment: Displacement of Ethidium bromide from calf thymus DNA/EtBr complex assessed as decrease in fluorescent intensity by fluorescence based EtBr-displacement assay; type: nucleic-acid assay; details: Bos taurus
In short: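 ct-DNA (0–20 μM) was pre-mixed with ethidium bromide, diluted from a 1 mM stock. Compound was then added in 2 μM steps up to 50 μM, with mixing after each addition. Emission was recorded with excitation at 480 nm.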

[18] = system: Panel leukemia (Carcinoma cell lines); experiment: Anticancer activity against human Panel leukemia (Carcinoma cell lines) assessed as lethality incubated for 48 hrs by Sulphorhodamine B assay; type: functional
[19] = system: Panel CNS (Carcinoma cell lines); experiment: Anticancer activity against human Panel CNS (Carcinoma cell lines) assessed as cell growth inhibition incubated for 48 hrs by Sulphorhodamine B assay; type: functional; in short: as §3
[20] = system: Panel breast (Carcinoma cell lines); experiment: Anticancer activity against human Panel breast (Carcinoma cell lines) assessed as total growth inhibition incubated for 48 hrs by Sulphorhodamine B assay; type: functional; in short: as §3
[21] = Anticancer activity against human Non-small cell lung cancer cell line assessed as total growth inhibition incubated for 48 hrs by Sulphorhodamine B assay; type: functional; in short: as §3
[22] = system: Panel melanoma (Carcinoma cell lines); experiment: Anticancer activity against human Panel melanoma (Carcinoma cell lines) assessed as total growth inhibition incubated for 48 hrs by Sulphorhodamine B assay; type: functional; in short: as §3
[23] = system: Panel renal (Carcinoma cell lines); experiment: Anticancer activity against human Panel renal (Carcinoma cell lines) assessed as cell growth inhibition incubated for 48 hrs by Sulphorhodamine B assay; type: functional; in short: as §3
[24] = system: Panel ovarian (Carcinoma cell lines); experiment: Anticancer activity against human Panel ovarian (Carcinoma cell lines) assessed as lethality incubated for 48 hrs by Sulphorhodamine B assay; type: functional
[25] = system: Panel prostate (Carcinoma cell lines); experiment: Anticancer activity against human Panel prostate (Carcinoma cell lines) assessed as total growth inhibition incubated for 48 hrs by Sulphorhodamine B assay; type: functional; in short: as §3
[26] = system: Panel melanoma (Carcinoma cell lines); experiment: Anticancer activity against human Panel melanoma (Carcinoma cell lines) assessed as cell growth inhibition incubated for 48 hrs by Sulphorhodamine B assay; type: functional; in short: as §3
[27] = system: Panel leukemia (Carcinoma cell lines); experiment: Anticancer activity against human Panel leukemia (Carcinoma cell lines) assessed as total growth inhibition incubated for 48 hrs by Sulphorhodamine B assay; type: functional
[28] = Anticancer activity against human Non-small cell lung cancer cell line assessed as cell growth inhibition incubated for 48 hrs by Sulphorhodamine B assay; type: functional; in short: as §3
[29] = system: Panel CNS (Carcinoma cell lines); experiment: Anticancer activity against human Panel CNS (Carcinoma cell lines) assessed as total growth inhibition incubated for 48 hrs by Sulphorhodamine B assay; type: functional; in short: as §3
[30] = system: Panel renal (Carcinoma cell lines); experiment: Anticancer activity against human Panel renal (Carcinoma cell lines) assessed as total growth inhibition incubated for 48 hrs by Sulphorhodamine B assay; type: functional
[31] = system: Panel ovarian (Carcinoma cell lines); experiment: Anticancer activity against human Panel ovarian (Carcinoma cell lines) assessed as total growth inhibition incubated for 48 hrs by Sulphorhodamine B assay; type: functional
[32] = system: Panel ovarian (Carcinoma cell lines); experiment: Anticancer activity against human Panel ovarian (Carcinoma cell lines) assessed as cell growth inhibition incubated for 48 hrs by Sulphorhodamine B assay; type: functional; in short: as §3
[33] = system: Panel colon (Carcinoma cell lines); experiment: Anticancer activity against human Panel colon (Carcinoma cell lines) assessed as lethality incubated for 48 hrs by Sulphorhodamine B assay; type: functional
[34] = system: Panel colon (Carcinoma cell lines); experiment: Anticancer activity against human Panel colon (Carcinoma cell lines) assessed as total growth inhibition incubated for 48 hrs by Sulphorhodamine B assay; type: functional; in short: as §3

Compound | inhibition [1] | Activity (Albumin) | Activity (Calf thymus DNA [2]) | Activity (Calf thymus DNA [3]) [nm] | inhibition [4] | inhibition [5] | inhibition [6] | GI50 [11] [µM] | GI50 [12] [µM] | GI50 [14] [µM] | GI50 [16] [µM] | GI50 [19] [µM] | TGI [20] [µM] | TGI [21] [µM] | TGI [22] [µM] | GI50 [23] [µM] | TGI [25] [µM] | GI50 [26] [µM] | GI50 [28] [µM] | TGI [29] [µM] | further results
NCCNc1nc(Nc2ccc(-c3nc4ccccc4[nH]3)cc2)c2cn[nH]c2n1 | Active | Active | Active | 259 | inactive | Active | Active | – | – | – | – | – | – | – | – | – | – | – | – | – | –
c1ccc(CNc2nc(Nc3ccc(-c4nc5ccccc5[nH]4)cc3)c3cn[nH]c3n2)cc1 | Active | Active | Active | 264 | inactive | Active | Active | 2.04 | 2.56 | 2.67 | 2 | 2.96 | 5.85 | 8.99 | 4.29 | 2.3 | 9.43 | 1.85 | 2.54 | 16.7 | LC50 (lethal concentration, 50% cell kill) [7]: 55.3 µM; LC50 (lethal concentration 50) [8]: 19.3 µM; LC50 (50% lethal concentration) [9]: 31.2 µM; LC50 [10]: 41.8 µM; LC50 (concentration killing 50% of cells) [13]: 28.1 µM; CC50 [15]: 46.3 µM; Activity (Calf thymus DNA [17]): Active; LC50 [18]: > 100 µM; LC50 (concentration killing 50% of cells) [24]: 41.8 µM; TGI [27]: 6.43 µM; TGI [30]: 6.16 µM; TGI [31]: 7.83 µM; GI50 [32]: 2.52 µM; LC50 (lethal concentration, 50% cell kill) [33]: 34.7 µM; TGI [34]: 5.12 µM
c1ccc2[nH]c(-c3ccc(Nc4nc(N5CCOCC5)nc5[nH]ncc45)cc3)nc2c1 | Active | Active | Active | 260 | inactive | Active | Active | – | – | – | – | – | – | – | – | – | – | – | – | – | –
CC[C@H](CO)Nc1nc(NCc2ccccc2)c2ncn(C(C)C)c2n1 [SELICICLIB] | – | – | – | – | – | – | – | 22.7 | 17.9 | 37.5 | 24.8 | 24.7 | 73 | 84.8 | 57.6 | 24.9 | 81.5 | 14.8 | 23.6 | 82.2 | GI50 [32]: 29.3 µM; TGI [34]: 84.9 µM
c1ccc2[nH]c(-c3ccc(Nc4nc(N5CCCC5)nc5[nH]ncc45)cc3)nc2c1 | Active | Active | Active | 259 | inactive | Active | Active | 0.73 | 1.37 | 2.38 | 2.32 | 0.86 | 2.08 | 3.17 | 1.53 | 1.22 | 3.14 | 0.67 | 1.08 | 2.01 | LC50 (lethal concentration, 50% cell kill) [7]: 11.5 µM; LC50 (lethal concentration 50) [8]: 4.32 µM; LC50 (50% lethal concentration) [9]: 7.04 µM; LC50 [10]: 20.6 µM; LC50 (concentration killing 50% of cells) [13]: 4.17 µM; CC50 [15]: 6.35 µM; Activity (Calf thymus DNA [17]): Active; LC50 [18]: 31.8 µM; LC50 (concentration killing 50% of cells) [24]: 6.85 µM; TGI [27]: 6.7 µM; TGI [30]: 2.67 µM; TGI [31]: 2.73 µM; GI50 [32]: 1.1 µM; LC50 (lethal concentration, 50% cell kill) [33]: 2.23 µM; TGI [34]: 5.88 µM
